These results are taken from ChEMBL document CHEMBL2176975, “Novel toll-like receptor 2 ligands for targeted pancreatic cancer imaging and immunotherapy” (J Med Chem, 2012).

What is called Ki is a dissociation constant, usually derived from enzyme kinetics or from competition with a known ligand. Higher therefore signals weaker binding. The term EC50 denotes the concentration at which the effect is half-maximal.

The structures appear in SMILES notation. Non-standard residues stand in square brackets, D forms with d. Residues, ends and D or L forms follow the SMILES beside them. *: point of attachment. Propyl(2R-PamO,3-PamO) = CCCCCCCCCCCCCCCC(=O)OC[C@H](C*)OC(=O)CCCCCCCCCCCCCCC; X1 = CC(=O)NCCCOCCOCCOCCCNC(=O)COCC(=O)*; Palmitoyl = CCCCCCCCCCCCCCCC(=O)*

The species entered for series [1] is Mus musculus. Kind of series: Toxicity in Trp1455/9M peptide immunized C57BL/6 mouse at 50 ug measured after 34 of immunization. The class given is organism-based. The following applies: in vivo.
The species named for series [2] is Mus musculus. As to the kind of experiment: Immunomodulatory activity in Trp1455/9M peptide immunized C57BL/6 mouse assessed as Trp1455/9M specific CD8+ T cells in blood at 50 ug using Trp1455/9M/ H-2Db staining measured after 34 of immunization by FACS analysis. The class given is functional, T-cell. Put shortly: (§1)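 C57BL/6 mice, 6-8 weeks, immunized iv with 100 μg Trp1 455/9M peptide, 50 μg anti-CD40 antibody and 50 μg TLR2 agonist in 200 μL. Submandibular blood on days 7, 21, 34, red cells lysed, stained 40 min on ice with CD8a antibody, Trp1 455/9M/H-2Db tetramer and anti-MHC II; % tetramer-positive CD8+ cells by flow cytometry; three mice per group, mean and SD.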
In general terms: In flow cytometry, cells or beads pass a laser one at a time.

The species named for series [3] is Mus musculus. Kind of series: Immunomodulatory activity in Trp1455/9M peptide immunized C57BL/6 mouse assessed as Trp1455/9M specific CD8+ T cells in blood at 50 ug using Trp1455/9M/ H-2Db staining measured after 21 of immunization by FACS analysis. The class given is functional, T-cell. A digest of the protocol:
as §1

The species entered for series [4] is Mus musculus. As to the kind of experiment: Immunomodulatory activity in Trp1455/9M peptide immunized C57BL/6 mouse assessed as Trp1455/9M specific CD8+ T cells in blood at 50 ug using Trp1455/9M/ H-2Db staining measured after 7 of immunization by FACS analysis. It is filed as functional, T-cell. Put shortly: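 C57BL/6 mice, 6-8 weeks old, immunized i.v. (200 μL) with a mixture of 100 μg Trp1_455/9M peptide, 50 μg anti-CD40 antibody (FGK45.5) and 50 μg TLR2 agonist. Submandibular blood taken, red cells lysed with ammonium chloride, stained 40 min on ice with CD8a, Trp1_455/9M/H-2Db tetramer and anti-MHC class II. Tetramer+ % of CD8+ cells read by flow cytometry; three mice per group.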

For series [5], the target named is T1, Toll-like receptor 2 (Homo sapiens, UniProt O60603). As to the kind of experiment: Displacement of Eu-DTPA from human TLR2 expressed in HEK293 cells after 1 hr. The class given is cell-based. Put shortly:
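Live-cell europium TRF competition binding in HEK-293/hTLR2 (poly-D-lysine plates) or SU.86.86 cells grown 2 days to ~80% confluence. Unlabeled ligand 1 μM to 0.01 nM plus 90 nM Eu-DTPA-labeled tracer, 1 h at 37°C; three washes, enhancement solution 30 min at 37°C, read at 340 nm excitation/615 nm emission with time delay.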

The target of series [6] is T1, Toll-like receptor 2. As to the kind of experiment: Agonist activity at human TLR2 expressed in HEK293 cells assessed as induction of NF-kappaB signaling after 24 hrs by luminescence based luciferase reporter gene assay relative to 10 ug/mL of SAA. The class given is functional, cell-based. Put shortly: (§2)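 HEK-293/hTLR2 reporter cells transiently transfected with NF-κB-luciferase plasmid pNifty-Luc, stimulated 24 h with test compound at 1 μg/mL; luciferin-induced luminescence read. Fold enhancement taken versus serum amyloid A at 1 μg/mL or 10 μg/mL; n = 4.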
In general terms: Reporter assays use an easily measured gene product as a stand-in for the process of interest.

Series [7] deals with T1, Toll-like receptor 2. As to the kind of experiment: Agonist activity at human TLR2 expressed in HEK293 cells assessed as induction of NF-kappaB signaling after 24 hrs by luminescence based luciferase reporter gene assay relative to 1 ug/mL of SAA. It is filed as functional, cell-based. Put shortly: as §2
For series [8], the target named is T1, Toll-like receptor 2. Kind of series: Agonist activity at human TLR2 expressed in HEK293 cells assessed as induction of NF-kappaB signaling after 24 hrs by luminescence based luciferase reporter gene assay. It is filed as functional, cell-based.

T1 sequence (O60603 whole entry): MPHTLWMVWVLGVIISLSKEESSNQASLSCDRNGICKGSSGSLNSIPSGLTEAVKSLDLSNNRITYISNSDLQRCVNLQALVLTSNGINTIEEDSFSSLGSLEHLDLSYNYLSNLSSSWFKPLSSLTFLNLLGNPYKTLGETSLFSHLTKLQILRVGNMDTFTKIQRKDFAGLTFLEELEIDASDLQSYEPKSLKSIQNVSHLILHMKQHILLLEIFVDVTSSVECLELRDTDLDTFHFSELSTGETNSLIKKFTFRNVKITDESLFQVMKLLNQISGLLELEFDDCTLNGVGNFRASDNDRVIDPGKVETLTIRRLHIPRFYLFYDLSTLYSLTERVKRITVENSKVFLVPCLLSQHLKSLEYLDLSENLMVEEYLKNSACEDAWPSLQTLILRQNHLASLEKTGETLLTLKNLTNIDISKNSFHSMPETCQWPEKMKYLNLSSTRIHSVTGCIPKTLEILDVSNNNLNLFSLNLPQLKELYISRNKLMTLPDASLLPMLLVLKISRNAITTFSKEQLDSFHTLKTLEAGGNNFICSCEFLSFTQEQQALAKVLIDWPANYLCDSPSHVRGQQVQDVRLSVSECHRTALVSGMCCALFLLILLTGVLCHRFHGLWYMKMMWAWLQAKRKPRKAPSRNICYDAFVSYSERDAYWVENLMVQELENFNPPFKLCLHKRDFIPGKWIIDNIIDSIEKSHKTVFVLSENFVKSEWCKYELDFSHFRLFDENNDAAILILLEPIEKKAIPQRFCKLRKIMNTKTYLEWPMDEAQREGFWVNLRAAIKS

In the case of `CCCCCCCCCCCCCCCC(=O)OC[C@H](CSC[C@H](NC(=O)COCC(=O)NCCCOCCOCCOCCCNC(C)=O)C(=O)NCC(=O)N[C@H](CO)C(=O)NCCCOCCOCCOCCCNC(=O)COCC(N)=O)OC(=O)CCCCCCCCCCCCCCC`, the Activity entry in the series filed under Mus musculus [1] was “Non-toxic”; in the series listed under Mus musculus [2], 6.63%; in the series filed under Mus musculus [3], 14.6%; in the series listed under Mus musculus [4] it was 49.6%. Further, at Toll-like receptor 2 [5], the affinity corresponds to a Ki of 25 nM. Also, the fold change (FC) at Toll-like receptor 2 [6] is 5.2; at Toll-like receptor 2 [7], 14. In addition, the EC50 on Toll-like receptor 2 [8] stood at 20 nM.

With `CCCCCCCCCCCCCCCC(=O)OC[C@H](CSC[C@H](N)C(=O)N[C@@H](CO)C(=O)N[C@@H](CCCCN)C(=O)N[C@@H](CCCCN)C(=O)N[C@@H](CCCCN)C(=O)N[C@@H](CCCCN)C(=O)O)OC(=O)CCCCCCCCCCCCCCC` (H-C(Propyl(2R-PamO,3-PamO))SKKKK-OH), the Activity result is on record as “Non-toxic” in the series listed under Mus musculus [1], 11.3% in the series listed under Mus musculus [2], 18.4% in the series filed under Mus musculus [3] and 56.6% in the series filed under Mus musculus [4]. Moreover, the EC50 on Toll-like receptor 2 [8] is 3.7 nM.

As for `CCCCCCCCCCCCCCCC(=O)N[C@@H](CSC[C@@H](COC(=O)CCCCCCCCCCCCCCC)OC(=O)CCCCCCCCCCCCCCC)C(=O)N[C@@H](CO)C(=O)N[C@@H](CCCCN)C(=O)N[C@@H](CCCCN)C(=O)N[C@@H](CCCCN)C(=O)N[C@@H](CCCCN)C(=O)O` (Palmitoyl-C(Propyl(2R-PamO,3-PamO))SKKKK-OH), the Activity result is recorded as “Non-toxic” in the series listed under Mus musculus [1], 10.2% in the series filed under Mus musculus [2] and 16.8% in the series filed under Mus musculus [3]. The concentration giving a half-maximal response (EC50) on Toll-like receptor 2 [8] turned out to be 23 nM.

Regarding `CCCCCCCCCCCCCCCC(=O)OC[C@H](CSC[C@H](NC(=O)COCC(=O)NCCCOCCOCCOCCCNC(C)=O)C(=O)NCC(=O)N[C@@H](CO)C(=O)N[C@@H](CCC(N)=O)C(=O)N[C@@H](CC(N)=O)C(=O)N[C@@H](CC(C)C)C(=O)N[C@@H](C)C(=O)N[C@@H](CO)C(=O)N[C@@H](CC(C)C)C(=O)N[C@@H](CCC(=O)O)C(=O)N[C@@H](CCC(=O)O)C(N)=O)OC(=O)CCCCCCCCCCCCCCC` (X1-C(Propyl(2R-PamO,3-PamO))GSQNLASLEE-NH2), the fold change (FC) on Toll-like receptor 2 [6] came out at 4.8; at Toll-like receptor 2 [7], 13.

For the compound `CCCCCCCCCCCCCCCC(=O)OC[C@H](CSC[C@H](NC(=O)COCC(=O)NCCCOCCOCCOCCCNC(C)=O)C(=O)N[C@H](CO)C(=O)N[C@H](CCCNC(=N)N)C(=O)N[C@H](Cc1ccccc1)C(=O)N[C@H](CC(=O)O)C(=O)N[C@H](CCC(=O)O)C(=O)N[C@H](CC(=O)O)C(=O)N[C@H](CC(=O)O)C(=O)N[C@H](CC(C)C)C(=O)N[C@H](CCC(=O)O)C(N)=O)OC(=O)CCCCCCCCCCCCCCC` (X1-C(Propyl(2R-PamO,3-PamO))[dS][dR][dF][dD][dE][dD][dD][dL][dE]-NH2), the fold change (FC) on Toll-like receptor 2 [6] turned out to be 4.2; at Toll-like receptor 2 [7], 11.
